Screening data (PubChem)
HGIII-sPLA2 inh: Inhibits HGIII-sPLA2 liposome hydrolysis, primary screen; Q9NZ20; QFRET BODIPY PC-A2 liposome hydrolysis, fluorescence; inhibition, % at 12.2 µM; hit rate 0.56% among 370,000;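 active means inhibition above mean plus 3 SD of compounds lying within the high and low control bounds, cut at about 19% in these data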
Target sequence (Q9NZ20 whole entry, looked up): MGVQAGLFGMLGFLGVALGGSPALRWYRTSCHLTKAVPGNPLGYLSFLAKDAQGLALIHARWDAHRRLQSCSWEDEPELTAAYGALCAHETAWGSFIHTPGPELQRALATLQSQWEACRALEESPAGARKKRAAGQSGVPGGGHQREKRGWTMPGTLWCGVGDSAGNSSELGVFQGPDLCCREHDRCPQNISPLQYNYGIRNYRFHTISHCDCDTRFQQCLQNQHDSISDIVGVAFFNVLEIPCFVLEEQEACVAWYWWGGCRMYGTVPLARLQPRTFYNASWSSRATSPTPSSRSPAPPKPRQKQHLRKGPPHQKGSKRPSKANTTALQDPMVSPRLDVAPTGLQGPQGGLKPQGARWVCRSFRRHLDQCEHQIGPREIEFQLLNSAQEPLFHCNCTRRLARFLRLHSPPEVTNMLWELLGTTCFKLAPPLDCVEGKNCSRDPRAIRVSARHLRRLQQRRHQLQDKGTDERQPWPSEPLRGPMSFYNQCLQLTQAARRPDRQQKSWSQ
VIM-2 inhibitor: inhibitors of Pseudomonas aeruginosa VIM-2 metallo-beta-lactamase | inhibition, % at 5.6 µM | purified VIM-2, nitrocefin hydrolysis, epi-absorbance fluorescence | hit rate 0.89% among 290,000;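 active means inhibition above the mean of all tested compounds plus 3 SD, cutoff set per screening run, cut at about 7.5% in these data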;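 further: red hydrolysis product quenches plate fluorescence so inhibitors raise well fluorescence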
M18AAP inhibitor: blocks P. falciparum M18 aspartyl aminopeptidase. inhibition, % at 7.35 µM. hit rate 1.2% among 290,000. recombinant PfM18AAP, H-Glu-NHMec fluorogenic cleavage. AID 1822;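 active means inhibition above the campaign mean inhibition over all tested compounds plus 3 SD, cut at about 28% in these data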
IMP-1 inh: blocks Pseudomonas aeruginosa IMP-1 metallo-beta-lactamase; inhibition, % at 5.6 µM; purified IMP-1, nitrocefin hydrolysis, epi-absorbance fluorescence; AID 1556; hit rate 0.45% among 290,000;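 active means inhibition above the mean plus 3 SD of all compounds in the same screening run, cut at about 4.5% in these data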
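assay system = purified recombinant IMP-1 metallo-beta-lactamase enzyme | schedule = 15 min preincubation plus 25 min reaction at 25 °C | signal = Epi-absorbance fluorescence, 480 nm excitation, 530 nm emission | read-out basis = percent inhibition from optical density relative to buffer-blank wells | controls = IMP-1 with DMSO as 0%, enzyme-free DMSO as 100%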
Numbers stand for hits; – = inactive; · = not tested or not shown. In the library only some 2.4% were active in any assay of this set; here they are far more common.

SMILES	HGIII-sPLA2 inh	VIM-2 inhibitor	M18AAP inhibitor	IMP-1 inh
Cc1ccccc1C(=O)NNC(=S)Nc1cccc(C(F)(F)F)c1	24	–	–	–
NCCCNC(=O)Cn1c(=O)c2c3c(sc2n(Cc2ccccc2)c1=O)CCCC3	–	–	–	–
COc1cccc(C(=O)NC2CC(C)(C)NC(C)(C)C2)c1OC	–	–	–	16
CCc1ccccc1NC(=O)CCS(=O)(=O)c1ccc(OC)cc1	–	–	–	37.4
O=C(NNc1ccc(Cl)cc1)c1c(F)cccc1Cl	–	–	31	–
COc1ccc(-n2c(-c3cccc(C)c3[N+](=O)[O-])n[nH]c2=S)cc1	–	38	–	–
COc1ccc([N+](=O)[O-])cc1NC(=O)CSc1ccc2ccccc2c1	–	–	–	–
Cc1cccn2c(=O)c3cc(C(=O)N4CC(C)CC(C)C4)sc3nc12 (stereo not given)	–	12	–	–
Nc1nc2c3ccccc3nc(C3CC3)n2n1	–	8.2	–	–
O=C(NNc1ccc(F)cc1)c1c(F)cccc1Cl	–	–	30	–
c1cc(Nc2cccc3nccnc23)c2nccnc2c1	–	8.6	–	–
CCc1c(C)c2ccc(OCC(=O)N(C)C)c(C)c2oc1=O	–	9.8	–	–
CC1(C(=O)NS(=O)(=O)c2ccccc2Cl)CCN1C(=O)C1(c2ccc(Cl)cc2)CCC1 (stereo not given)	–	·	·	·
CCN(CC)CCN(C(=O)C1=COCCO1)c1nc2ccc(C)cc2s1	–	–	–	–
COC(=O)C[C@@H]1CC[C@H]2[C@@H](COc3ccc(NC(=O)NC(C)C)cc3C(=O)N2C)O1	–	·	·	·
O=c1ccc2cc3c([nH]c4ccc(Br)cc43)oc-2c1O	43	–	–	–
CCOC(=O)[C@@]12CCCC=C1N(CCc1ccc(Cl)cc1)C(=O)[C@H]2CC(=O)N1CCCC1	–	·	·	·
O=C(CCCn1c(=O)c2cccn2c2cccnc21)N1CCN(c2ccccc2F)CC1	–	–	–	–
Oc1ccc(N2CCN(C(c3ccncc3)c3nnnn3C3CCCC3)CC2)cc1 (stereo not given)	–	–	37	–
COc1ccc2c(c1)OC[C@H]1[C@H]2N2C(=O)c3ccc(F)cc3NC(=O)[C@@]2(C)[C@H]1c1ccccc1	38.2	·	·	·
O=C1CS/C(=C\[N+](=O)[O-])N1c1ccccc1	–	–	–	4.6
CCOC(=O)c1ccsc1NC(=O)c1ccco1	–	9.1	–	–
COc1cc(/C=C/C(=O)C2C(=O)C=C(C)OC2=O)cc(OC)c1O (stereo not given)	–	–	31.0	–
Cc1ccc2c(c1)C1CS(=O)(=O)N(CCc3ccccc3)CN1C2 (stereo not given)	–	·	·	·
CCCCN1CCN(C(=O)C2CCN(S(=O)(=O)c3ccc4[nH]c(=O)oc4c3)CC2)CC1	–	·	·	·
SMILES	HGIII-sPLA2 inh	VIM-2 inhibitor	M18AAP inhibitor	IMP-1 inh
CC(=NNc1cc(C)c2ccccc2n1)c1ccccn1	–	·	·	·
COc1ccc(NC(=O)CN(c2ccc(OC)c(Cl)c2)S(=O)(=O)c2ccccc2)c(OC)c1	–	–	–	–
CC(=O)c1ccccc1NC(=O)CCCNC(=O)c1ccc(Cl)cc1	–	–	–	–
CN(C)c1ccc(C=c2c3ccccc3n3c2cc(-c2ccc(Cl)cc2)[n+]3C)cc1	47.6	·	·	·
O=C(COc1ccc(Cl)cc1)NCc1nnc(SCC(=O)NC2CCCCC2)o1	–	–	–	–
COc1ccccc1C1NC(=O)NC(C)=C1C(=O)Nc1cccc(C)c1C (stereo not given)	–	–	–	5.0
COc1ccc(OC)c(/C=C2\N=C(c3ccccc3)OC2=O)c1	–	10.2	–	–
Cc1cccn2c(=O)c3cc(C(=O)NCCN4CCOCC4)c(=N)n(CCN4CCOCC4)c3nc12	–	10.9	–	–
CC(C)n1cc(/C=N/NC(=O)COc2cccc3cccnc23)c2ccccc21	–	–	–	–
CC[n+]1c(/C=C/N(C)c2ccccc2)oc2ccc(F)cc21	–	–	31	–
S=c1[nH]nc(C2CCCCC2)n1Cc1ccccc1	–	9.3	–	–
CCOC(=O)[C@]12CCCC=C1N(Cc1ccco1)C(=O)[C@H](CC(=O)NCC13CC4CC(CC(C4)C1)C3)C2	–	·	·	·
